Results as given in paper PMC10455042 (Biochemical engineering journal, 2023).
Where a SMILES comes first, the peptide text is derived from it. [ ]: non-standard residue; d: D form.

How the values were obtained:
[1] = test system: N2a cells; assay: alamarBlue cell viability assay; type: cell-based; conditions: 24 h
Method in brief: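 N2a cells in MEM with 10% cosmic calf serum, plated at 1×10^4 cells/well two days before the assay, then PBS-washed. Exposed to increasing peptide concentrations (up to 200 µM) for 24 h at 37 °C, ECB-washed, then given alamarBlue in serum-free medium for 4 h at 37 °C. Fluorescence read at ex 532/[…], normalised to no-peptide control (F/C), triplicate average.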

[2] = Peptide degradation assay in N2a lysates; type: in vitro ADME; conditions: 2 mg/mL N2a lysates, 37°C; HPLC, intact peptide
[3] = test system: Tau; assay: Western blotting analysis of Tau levels in N2a cells treated with PROTACs; type: cell-based; conditions: N2a cells pre-treated with 10 μM PYR-41 for one hour, then co-incubated with 200 μM peptide for 12 h; western blot
[4] = flow cytometry; cited from earlier work
[5] = RWRWR peptide alone; cited from earlier work

Q: What does the source list for `CC[C@H](C)[C@H](NC(=O)[C@H](Cc1c[nH]c2ccccc12)NC(=O)[C@H](CCCNC(=N)N)NC(=O)CNC(=O)[C@H]1CCCN1C(=O)[C@@H](NC(=O)[C@H](CCCNC(=N)N)NC(=O)[C@@H](NC(=O)[C@H](Cc1c[nH]c2ccccc12)NC(=O)[C@H](CCCNC(=N)N)NC(C)=O)C(C)C)C(C)C)C(=O)N[C@@H](CCCNC(=N)N)C(=O)N[C@@H](CCC(N)=O)C(=O)N[C@@H](Cc1ccc(O)cc1)C(=O)N[C@@H](CCC(N)=O)C(=O)N[C@@H](CCC(N)=O)C(=O)N[C@@H](Cc1ccc(O)cc1)C(=O)N[C@@H](CCC(N)=O)C(=O)N[C@@H](CC(=O)O)C(=O)N[C@@H](C)C(=O)N[C@H](C(=O)N[C@@H](C)C(=O)N[C@@H](CC(=O)O)C(=O)N[C@@H](CCC(=O)O)C(=O)N[C@@H](CCC(N)=O)C(=O)NCC(N)=O)[C@@H](C)O` [Peptide 2] (Ac-RWVRV[dP]GRWIRQYQQYQDATADEQG-NH2)?
A: Effect on cell viability [1]: minimal effects on cell viability; Resistance to degradation in N2a lysates [2]: more resistant to degradation than its unstructured counterpart Peptide 1; Decrease in Tau signal on co-incubation with E1 inhibitor PYR-41 [3]: decrease is negated

Q: With `CC[C@H](C)[C@H](NC(=O)[C@H](Cc1ccc(O)cc1)NC(=O)[C@@H]1CCCN1C(=O)[C@H](C)NC(=O)[C@H](CC(C)C)NC(=O)[C@H](C)NC(=O)[C@H](CO)NC(=O)CNC(=O)[C@H](CO)NC(=O)CNC(=O)CNC(=O)[C@H](CCC(N)=O)NC(=O)[C@H](CCC(=O)O)NC(=O)[C@H](CC(=O)O)NC(=O)[C@H](C)NC(=O)[C@@H](NC(=O)[C@H](C)NC(=O)[C@H](CC(=O)O)NC(=O)[C@H](CCC(N)=O)NC(=O)[C@H](Cc1ccc(O)cc1)NC(=O)[C@H](CCC(N)=O)NC(=O)[C@H](CCC(N)=O)NC(=O)[C@H](Cc1ccc(O)cc1)NC(C)=O)[C@@H](C)O)C(=O)N1CCC[C@H]1C(=O)N[C@H](CCCNC(=N)N)C(=O)N[C@H](CCCNC(=N)N)C(=O)N[C@H](CCCNC(=N)N)C(=O)N[C@H](CCCNC(=N)N)C(=O)N[C@H](CCCNC(=N)N)C(=O)N[C@H](CCCNC(=N)N)C(=O)N[C@H](CCCNC(=N)N)C(=O)N[C@H](CCCNC(=N)N)C(N)=O` [Peptide 1] (Ac-YQQYQDATADEQGGSGSALAPYIP[dR][dR][dR][dR][dR][dR][dR][dR]-NH2) as the compound, how does the “Effect on cell viability” value [1] read?
A: The value was “minimal effects on cell viability”.

Q: And the “Uptake (previously published)” value [4]?
A: Its value is “time-dependent uptake”.

Q: For RWVRWpGRWIRQ [RWRWR], which “Peptide remaining after 2 hours (previously reported)” value [5] is on record?
A: The value was “approximately 80%”.
